The values below come from PubChem BioAssay.

The structures appear in SMILES notation. Active and inactive are the calls of the source.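 How the source made its calls, unless noted: active means viability at or under a set limit in both replicates, limit being median viability minus 3 SD (cut at about 48% in these data, passing the limit was not always enough); inconclusive means at or under the limit in just one replicate; inactive means at or above the limit in both replicates.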

A short description of assay [1]: Her2 expression decrease, cell viability multiplex – SKBR3 breast tumor cells, AlphaScreen, ATP viability, primary screen (AID 461;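 active means Her2 level under about 52% in both replicate screens, with viability over 70% of control, limit read from the data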;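 on Her2 level: lower value means less Her2 protein in the cells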;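 on viability: percent of carrier control wells set as 100% viability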). The conditions noted are these: SKBR3 Her2 protein level, 18-24 h, measured here: SKBR3 viability, ATP luminescence, at 10 µM.
The target in assay [2] is Receptor tyrosine-protein kinase erbB-2 (Homo sapiens) (UniProt P04626). The assay is described as above. The conditions noted are these: 18-24 h, at 10 µM, stronger effect = lower value.
Assay [3] can be described thus: reduced viability of SK-BR-3 breast cancer cells – cell-based, 24 h, human, pilot screen (AID 572;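 active means viability at or below 10% of carrier control in both of two separate runs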;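 further: compound exposure lasted between 18 and 24 h rather than exactly 24 h; 100% = carrier-treated control wells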). The conditions noted are these: SK-BR-3 viability, CellTiter-Glo luminescence, at 10 µM, stronger effect = lower value.
The nature of assay [4]: HUVEC growth inhibition – cell-based, human, primary screen (AID 575;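 active means viability at or below 30% in both replicate assays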;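 further: 100% = median of untreated cell wells with 0.1% DMSO on each plate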). The conditions noted are these: HUVEC proliferation, CellTiter-Glo luminescence, 72 h; at 10 µM; stronger effect = lower value. In outline:
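Test system: HUVEC primary cells. Quantity: 1250 endothelial cells in each well. Dosing: single-point 10 µM, DMSO 0.1% final. Incubation: 72 h treatment at 37 °C. Measured by: CTG luminescence. Control set: DMSO cell controls and MePR drug controls. Plate: collagen-coated 384-well format.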

Assay [5] in a line: H69AR cell proliferation blockers – human, duplicate replicates, primary screen (AID 580).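 Further: 100% = mean luminescence of untreated wells and 0% = no signal.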 The note with it: H69AR lung tumor cells viability, ATP luminescence, 72 h; at 10 µM; stronger effect = lower value.
Assay [6] is described as follows: MRP1 drug-resistance reversers in H69AR cells – cell-based, doxorubicin co-treatment, pilot screen (AID 601;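 active means viability loss from added drug above about 55%, and viability with drug at most 40%, in both replicates, limit read from the data, passing the limit was not always enough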). The note with it: CellTiter-Glo, 72 h, at 10 µM; for differential viability (reversal): stronger effect = higher value.
A short description of assay [7]: yeast transport mutant growth inhibition pilot in 384-well plates, post-Golgi transport modulator project (AID 636; in the data active means inhibition above about 31%). The note with it: absorbance 615 nm, about 18 h, stronger effect = higher value.
The nature of assay [8]: growth suppression of yeast trafficking mutant, preliminary HTS, modulators of trafficking downstream of Golgi apparatus project, 1536-format plate, OD 615 nm (AID 637; in the data active means inhibition above about 30%). The conditions noted are these: yeast transport mutant growth, absorbance 615 nm, 18 h; stronger effect = higher value.
Where [9] appears, read: H69AR cells + 2 uM doxorubicin, measured here: viability with 2 uM doxorubicin, stronger effect = lower value.
Where [10] appears, read: H69AR cells, compound alone cytotoxicity.

Receptor tyrosine-protein kinase erbB-2 (Homo sapiens), sequence (P04626 whole entry, looked up): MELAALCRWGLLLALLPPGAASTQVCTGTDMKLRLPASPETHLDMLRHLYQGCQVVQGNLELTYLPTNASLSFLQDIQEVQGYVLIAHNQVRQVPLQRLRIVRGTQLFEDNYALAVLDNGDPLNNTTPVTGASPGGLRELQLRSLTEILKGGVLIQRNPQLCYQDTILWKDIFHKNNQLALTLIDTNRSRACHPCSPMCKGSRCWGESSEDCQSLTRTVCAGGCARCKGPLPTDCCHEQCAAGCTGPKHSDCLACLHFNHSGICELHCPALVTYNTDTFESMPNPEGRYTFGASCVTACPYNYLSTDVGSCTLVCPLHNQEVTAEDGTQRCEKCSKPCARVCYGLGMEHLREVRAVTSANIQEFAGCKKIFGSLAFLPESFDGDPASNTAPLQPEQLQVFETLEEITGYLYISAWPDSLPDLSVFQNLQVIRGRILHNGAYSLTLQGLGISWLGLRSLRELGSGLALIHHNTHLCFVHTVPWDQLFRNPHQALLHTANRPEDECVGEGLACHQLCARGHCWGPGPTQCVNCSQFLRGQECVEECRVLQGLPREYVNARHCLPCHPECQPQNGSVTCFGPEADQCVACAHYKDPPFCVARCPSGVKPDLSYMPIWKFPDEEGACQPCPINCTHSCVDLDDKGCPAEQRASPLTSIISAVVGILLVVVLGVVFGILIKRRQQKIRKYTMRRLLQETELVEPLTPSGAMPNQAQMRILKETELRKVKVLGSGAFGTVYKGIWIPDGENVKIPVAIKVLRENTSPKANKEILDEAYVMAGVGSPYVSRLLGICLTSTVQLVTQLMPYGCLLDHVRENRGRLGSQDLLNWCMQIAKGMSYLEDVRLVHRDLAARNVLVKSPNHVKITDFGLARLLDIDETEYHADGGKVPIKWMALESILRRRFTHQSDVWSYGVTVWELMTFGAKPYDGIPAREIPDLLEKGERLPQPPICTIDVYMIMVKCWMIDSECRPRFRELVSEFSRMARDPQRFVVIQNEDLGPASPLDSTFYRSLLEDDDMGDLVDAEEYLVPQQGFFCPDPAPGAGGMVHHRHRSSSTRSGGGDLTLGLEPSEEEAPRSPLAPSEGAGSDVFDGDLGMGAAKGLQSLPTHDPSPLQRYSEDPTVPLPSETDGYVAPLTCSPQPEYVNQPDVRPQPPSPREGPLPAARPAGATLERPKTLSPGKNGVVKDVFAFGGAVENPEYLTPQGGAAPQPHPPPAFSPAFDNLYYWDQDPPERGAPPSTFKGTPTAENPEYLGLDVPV

`COc1ccccc1C(=O)N1CCN(CCc2ccccc2)CC1`: the viability was 102% in assay [1]; 102% (inactive) in assay [3]; 88.2% (inactive) in assay [4]; 103% (inactive) in assay [5]; 99.2% in assay [6] (setting [9]); 103% in assay [6] (setting [10]). The Her2 level in assay [2] was 124% (inactive). Besides, in assay [6] (H69AR cells + 2 uM doxorubicin), the differential viability (reversal) was 3.95% (inactive). Further, the values for the inhibition in assay [7] and in assay [8] were 0% (inactive) and -4.17% (inactive), respectively.

In the case of `COC(=O)c1ccnc(/C=N/O)c1`, the viability was 95% in assay [1]; 95% (inactive) in assay [3]; 99.8% (inactive) in assay [4]; 88.1% (inactive) in assay [5]; 81% in assay [6] (setting [9]); 88.1% in assay [6] (setting [10]). Further, the Her2 level in assay [2] was 76% (inactive). The differential viability (reversal) in assay [6] (H69AR cells + 2 uM doxorubicin) was 7.13% (inactive). The inhibition in assay [7] is -3.92% (inactive); in assay [8], 2.7% (inactive).

Take `CCCn1c(SCC(=O)Nc2cc(C)on2)nc2c1c(=O)n(C)c(=O)n2C`: the viability in assay [1] is 100%; in assay [3], 100% (inactive); in assay [4], 87% (inactive); in assay [5], 100% (inactive); in assay [6] (setting [9]) it was 84.6%; in assay [6] (setting [10]) it was 100%. For the same compound, the Her2 level in assay [2] is 118% (inactive). Also, in assay [6] (H69AR cells + 2 uM doxorubicin), the differential viability (reversal) was 15.7% (inactive). For the same compound, the inhibition in assay [7] is 0% (inactive); in assay [8], -4.19% (inactive).

For `COc1ccc(Cn2c(=O)[nH]c3cc(C(=O)NCCCN4CCCC4)ccc3c2=O)cc1`, the viability was 106% in assay [1]; 106% (inactive) in assay [3]; 103% (inactive) in assay [4]; 92.3% (inactive) in assay [5]; 85.6% in assay [6] (setting [9]); 92.3% in assay [6] (setting [10]). Moreover, the Her2 level in assay [2] was 94% (inactive). The differential viability (reversal) in assay [6] (H69AR cells + 2 uM doxorubicin) was 6.71% (inactive). The inhibition is -7.03% (inactive) in assay [7] and 4.33% (inactive) in assay [8].

As to `CS(=O)(=O)NCc1nnc(SCC(=O)NC2CCCCC2)n1-c1ccc(F)cc1`, the viability in assay [1] was 98.5%; in assay [3], 98.5% (inactive); in assay [4], 102% (inactive); in assay [5] it was 97.6% (inactive); in assay [6] (setting [9]), 88.4%; in assay [6] (setting [10]) it was 97.6%. Further, in assay [2], the Her2 level is 100% (inactive). The differential viability (reversal) in assay [6] (H69AR cells + 2 uM doxorubicin) is 9.24% (inactive). In addition, the inhibition was -6.18% (inactive) in assay [7] and 12.3% (inactive) in assay [8].

`CCOc1ccccc1N1CCN(c2nc3ccccc3nc2C(C#N)C(=O)OC)CC1` (stereo not given): the viability was 74% in assay [1]; 74% (inactive) in assay [3]; 71.7% (inactive) in assay [4]; 83.9% (inactive) in assay [5]; 88.5% in assay [6] (setting [9]); 83.9% in assay [6] (setting [10]). Besides, the Her2 level in assay [2] was 78% (inactive). Besides, the differential viability (reversal) in assay [6] (H69AR cells + 2 uM doxorubicin) is -4.64% (inactive). Besides, the values for the inhibition in assay [7] and in assay [8] were 1.45% (inactive) and -2.1% (inactive), respectively.

`COC(=O)/C=c1\sc2ncnn2c1=O`: the viability in assay [1] is 95%; in assay [3] it was 95% (inactive); in assay [4], 72.5% (inactive); in assay [5] it was 78.7% (inactive); in assay [6] (setting [9]), 82.5%; in assay [6] (setting [10]), 78.7%. For the same compound, in assay [2], the Her2 level is 97.5% (inactive). Also, the differential viability (reversal) in assay [6] (H69AR cells + 2 uM doxorubicin) was -3.79% (inactive). Further, the figures for the inhibition in assay [7] and in assay [8] were 1.62% (inactive) and 4.92% (inactive), respectively.

Take `COc1ccc2[nH]c(=O)c(CN(Cc3cccs3)Cc3nnnn3C(C)(C)C)cc2c1`: the viability in assay [1] was 77.5%; in assay [3], 77.5% (inactive); in assay [4], 58.7% (inactive); in assay [5], 73.5% (inactive); in assay [6] (setting [9]), 66.2%; in assay [6] (setting [10]), 73.5%. Moreover, in assay [2], the Her2 level is 90% (inactive). In assay [6] (H69AR cells + 2 uM doxorubicin), the differential viability (reversal) was 7.29% (inactive). For the same compound, the inhibition in assay [7] was -6.13% (inactive); in assay [8], -0.95% (inactive).

For `Cc1ccc(S(=O)(=O)N2CCCC(c3nnc4n3-c3ccccc3SC4)C2)cc1` (stereo not given), the viability was 78% in assay [1]; 78% (inactive) in assay [3]; 87.2% (inactive) in assay [4]; 76.5% (inactive) in assay [5]; 72% in assay [6] (setting [9]); 76.5% in assay [6] (setting [10]). In addition, in assay [2], the Her2 level is 71.5% (inactive). Further, the differential viability (reversal) in assay [6] (H69AR cells + 2 uM doxorubicin) was 4.54% (inactive). The values for the inhibition in assay [7] and in assay [8] were -8.67% (inactive) and 4.92% (inactive), respectively.

With `OCc1nc2ccccc2n1CCCOc1ccccc1`, the viability in assay [1] is 80.5%; in assay [3], 80.5% (inactive); in assay [4], 90.6% (inactive); in assay [5] it was 103% (inactive); in assay [6] (setting [9]) it was 85.9%; in assay [6] (setting [10]), 103%. Further, the Her2 level in assay [2] was 102% (inactive). Also, the differential viability (reversal) in assay [6] (H69AR cells + 2 uM doxorubicin) was 16.7% (inactive). The inhibition in assay [7] was -0.13% (inactive); in assay [8], -0.83% (inactive).

As for `Cc1nnc2ccc(N3CCC4(CC3)OCCO4)nn12`, the viability in assay [1] was 101%; in assay [3], 101% (inactive); in assay [4], 100% (inactive); in assay [5], 108% (inactive); in assay [6] (setting [9]) it was 96.5%; in assay [6] (setting [10]), 108%. In addition, in assay [2], the Her2 level is 89.5% (inactive). For the same compound, in assay [6] (H69AR cells + 2 uM doxorubicin), the differential viability (reversal) is 11.1% (inactive). Further, the inhibition in assay [7] was -6.22% (inactive); in assay [8], -3% (inactive).

`CCn1nnnc1SCC(=O)N1CCOCC1`: the viability was 116% in assay [1]; 116% (inactive) in assay [3]; 101% (inactive) in assay [4]; 97.6% (inactive) in assay [5]; 86.3% in assay [6] (setting [9]); 97.6% in assay [6] (setting [10]). Also, the Her2 level in assay [2] is 91% (inactive). For the same compound, the differential viability (reversal) in assay [6] (H69AR cells + 2 uM doxorubicin) is 11.3% (inactive). For the same compound, the inhibition in assay [7] is -4.53% (inactive); in assay [8], 3.44% (inactive).

Regarding `Cc1cc2c(c(=O)o1)C(C13C=CC(CC1)C3)C(C#N)=C(N)O2` (stereo not given), the viability in assay [1] was 124%; in assay [3] it was 124% (inactive); in assay [4], 90.1% (inactive); in assay [5] it was 99.8% (inactive); in assay [6] (setting [9]), 86.6%; in assay [6] (setting [10]), 99.8%. Besides, the Her2 level in assay [2] was 94.5% (inactive). Moreover, in assay [6] (H69AR cells + 2 uM doxorubicin), the differential viability (reversal) was 13.2% (inactive). Moreover, the figures for the inhibition in assay [7] and in assay [8] were -6.4% (inactive) and -5.97% (inactive), respectively.

For `Cc1ccccc1-c1nc2ccccc2c(=O)n1C1CCS(=O)(=O)C1` (stereo not given), the viability was 96.5% in assay [1]; 96.5% (inactive) in assay [3]; 108% (inactive) in assay [4]; 90.3% (inactive) in assay [5]; 100% in assay [6] (setting [9]); 90.3% in assay [6] (setting [10]). Moreover, the Her2 level in assay [2] was 91.5% (inactive). In addition, in assay [6] (H69AR cells + 2 uM doxorubicin), the differential viability (reversal) was -9.98% (inactive). The inhibition in assay [7] is 0.26% (inactive); in assay [8], 0.97% (inactive).

`Cn1c(=O)c2c(-c3ccncc3)c3c(nc2n(C)c1=O)-c1ccccc1C3=O`: the viability in assay [1] was 94%; in assay [3], 94% (inactive); in assay [4], 98.4% (inactive); in assay [5], 95% (inactive); in assay [6] (setting [9]), 92%; in assay [6] (setting [10]), 95%. In addition, the Her2 level in assay [2] was 104% (inactive). Further, the differential viability (reversal) in assay [6] (H69AR cells + 2 uM doxorubicin) is 2.95% (inactive). Also, the inhibition is -1.6% (inactive) in assay [7] and 9.37% (inactive) in assay [8].

On to `Cc1cc(C)nc(N2CCC(C(=O)Nc3ccc4c(c3)CCC4)CC2)n1`, for which the viability was 81.5% in assay [1]; 81.5% (inactive) in assay [3]; 54.9% (inactive) in assay [4]; 103% (inactive) in assay [5]; 96% in assay [6] (setting [9]); 103% in assay [6] (setting [10]). The Her2 level in assay [2] was 85% (inactive). The differential viability (reversal) in assay [6] (H69AR cells + 2 uM doxorubicin) was 7.34% (inactive). Moreover, the inhibition in assay [7] is -4.74% (inactive); in assay [8], -2.67% (inactive).
